Experiment: Transmission electron microscopy of the peptide assemblies
Format: physicochemical
Settings: TEM; after ALP 1 U/mL, 1.0 wt% in PBS buffer pH 7.4, 24 hours, 37 °C
How it was run: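 Phosphopeptide (1.0 wt% total, pH 7.4 PBS) was dephosphorylated with alkaline phosphatase (1 U/mL) for 24 h at 37 °C. Samples went onto 400 mesh copper grids coated with continuous carbon film (~35 nm), were stained with uranyl acetate and air-dried, then imaged by TEM. Nanofiber width was measured from the images.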

Substance: Nap-wwy [compound 1]
- Diameter (width) of the nanofibers: 7 ± 2 nm

Reference: PMC9017786 (Peptide science (Hoboken, N.J.), 2020)
